Laboratory results from ChEMBL document CHEMBL1125917, “Synthesis of halogen-substituted 1,5-benzothiazepine derivatives and their vasodilating and hypotensive activities” (1991).

Key:
Canis familiaris [1] = test: Antihypertensive activity by the increase in the vertebral blood flow in anesthetized dogs expressed as duration of half of the maximum change in blood flow.; type: functional, Canis lupus familiaris
Method in brief: (§1)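 Anesthetized dogs; compounds given intraarterially. Vertebral blood flow recorded, and a dose-response curve built from peak responses. Potency given as ratio to diltiazem, calculated from the dose-response curves. Half duration is the time, in minutes, that blood flow stays at one-half of the maximum change.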

Canis familiaris [2] = organism: Canis familiaris; test: Antihypertensive activity expressed as the ratio of the potency evaluated by increased vertebral blood flow (VBF) to that of diltiazem.; type: functional, Canis lupus familiaris; method in brief: as §1
Cavia porcellus = organism: Cavia porcellus; test: Increase in the coronary blood flow (CBF) was determined in isolated guinea pig heart at a dose of 100 ug/heart; type: functional
Method in brief: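 Hartley guinea pig hearts perfused by the Langendorff method with modified Locke-Ringer solution containing defibrinated rabbit blood, at 40 cm H2O and 29 ± 1 °C. Compounds in saline injected into the aortic cannula at 3, 10, 30 or 100 μg/heart. Coronary flow measured by drop counter; graded by the lowest dose giving an increase of at least 0.5 mL/min.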

Rattus norvegicus [3] = test: Change in blood pressure in spontaneously hypertensive rats 1 hr following 30 mg/kg p.o.; type: functional; conditions: route oral
Method in brief: (§2)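 Male spontaneously hypertensive rats, fasted 20 h. Compounds dissolved in deionized water and given orally (30 mg/kg; some at 100 mg/kg). Blood pressure measured by tail-cuff in conscious animals. Change (mmHg) taken from the predosing value at 1 and 4 h, or 1 and 5 h, after dosing. N = 3-6.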

Rattus norvegicus [4] = test: Hypotensive activity in SHR (spontaneously hypertensive rats) expressed as change in blood pressure(mmHg) after 4 hr dosing at a concentration of 30 mg/kg; type: functional; method in brief: as §2

| SMILES | Half duration (Canis familiaris [1]) | Potency ratio (Canis familiaris [2]) | Increase in CBF (Cavia porcellus) | Change in blood pressure (Rattus norvegicus [3]; 30 mg/kg) | Change in blood pressure (Rattus norvegicus [4]; 30 mg/kg) | Change in blood pressure (Rattus norvegicus [3]) | Change in blood pressure (Rattus norvegicus [4]) |
| --- | --- | --- | --- | --- | --- | --- | --- |
| COc1ccc(C2Sc3c(Cl)cccc3N(CCN(C)C)C(=O)C2OC(C)=O)cc1.Cl (single isomer, unassigned; (-)) | 22 min | 0.06 | <0.5 mL/min |  |  |  |  |
| Cc1ccc(C2Sc3cc(Cl)ccc3N(CCN(C)C)C(=O)C2OC(=O)c2ccc([N+](=O)[O-])cc2)cc1 (centres undefined) | 84 min | 0.08 |  |  |  |  |  |
| COc1ccc(C2Sc3cc(Cl)ccc3N(CCN(C)C)C(=O)C2O)cc1.Cl (centres undefined) | 39 min | 0.76 | >0.5 mL/min |  |  |  |  |
| CCN(CC)CCN1C(=O)C(OC(C)=O)C(c2ccc(OC)cc2)Sc2cc(Cl)ccc21 (centres undefined) | 48 min | 0.55 | >0.5 mL/min |  |  |  |  |
| COc1ccc(C2Sc3ccc(Cl)cc3N(CCN(C)C)C(=O)C2OC(C)=O)cc1.Cl (single isomer, unassigned; (+)) | 29 min | 0.93 | >0.5 mL/min |  |  |  |  |
| Cc1ccc(C2Sc3cc(Cl)ccc3N(CCN(C)C)C(=O)C2O)cc1 (centres undefined) | 31 min | 0.52 |  |  |  |  |  |
| Cc1ccc(C2Sc3cc(Cl)ccc3N(CCN(C)C)C(=O)C2OC(=O)c2ccc([N+](=O)[O-])cc2Cl)cc1 (centres undefined) | 156 min | 0.05 |  |  |  |  |  |
| COc1ccc(C2Sc3cc(Cl)ccc3N(CCN(C)C)C(=O)C2OC(C)=O)cc1.Cl (single isomer, unassigned; (-)) | 36 min | 0.06 | <0.5 mL/min | -6 delta mmHg | -22.7 delta mmHg |  |  |
| COc1ccc(C2Sc3cc(F)ccc3N(CCN(C)C)C(=O)C2O)cc1.Cl (centres undefined) | 40 min | 0.37 | >0.5 mL/min |  |  |  |  |
| CCN(C)CCN1C(=O)C(OC)C(c2ccc(OC)cc2)Sc2cc(Cl)ccc21 (single isomer, unassigned; (+)) | 41 min | 0.5 |  |  |  |  |  |
| COc1ccc(C2Sc3cc(F)ccc3N(CCN(C)C)C(=O)C2OC(C)=O)cc1.Cl (centres undefined) | 71 min | 0.37 | >0.5 mL/min |  |  | -64 delta mmHg | -50 delta mmHg |
| COc1ccc(C2Sc3cc(Cl)ccc3N(CCN(C)C)C(=O)C2O)cc1 (single isomer, unassigned; (+)) | 46 min | 0.94 | >0.5 mL/min | -13.3 delta mmHg | -51.7 delta mmHg |  |  |
| COc1ccc(C2Sc3cc(Cl)ccc3N(CCN(C)C)C(=O)C2OC(=O)c2ccc(C)cc2)cc1 (centres undefined) | 140 min | 0.33 |  |  |  |  |  |
| COc1ccc(C2Sc3c(ccc(Cl)c3Cl)N(CCN(C)C)C(=O)C2OC(C)=O)cc1.Cl (centres undefined) | 156 min | 0.35 | >0.5 mL/min |  |  |  |  |
| COc1ccc(C2Sc3cc(Cl)ccc3N(CCN(C)C)C(=O)C2OC(=O)c2ccc([N+](=O)[O-])cc2)cc1 (centres undefined) | 75 min | 0.05 | >0.5 mL/min |  |  |  |  |
| Cc1ccc(C2Sc3cc(Cl)ccc3N(CCN(C)C)C(=O)C2OC(=O)c2ccc(Cl)cc2[N+](=O)[O-])cc1 (centres undefined) | 140 min | 0.02 |  |  |  |  |  |
| COc1ccc(C2Sc3cc(Cl)ccc3N(CCN(C)C)C(=O)C2OC(C)=O)cc1.Cl (single isomer, unassigned; (+)) |  | 1.7 |  | -86 delta mmHg | -68 delta mmHg |  |  |
| CCCN(C)CCN1C(=O)C(O)C(c2ccc(OC)cc2)Sc2cc(Cl)ccc21 (centres undefined) | 35 min | 0.24 | >0.5 mL/min |  |  | -20 delta mmHg | -27.3 delta mmHg |

| SMILES | Half duration (Canis familiaris [1]) | Potency ratio (Canis familiaris [2]) | Increase in CBF (Cavia porcellus) | Change in blood pressure (Rattus norvegicus [3]; 30 mg/kg) | Change in blood pressure (Rattus norvegicus [4]; 30 mg/kg) | Change in blood pressure (Rattus norvegicus [3]) | Change in blood pressure (Rattus norvegicus [4]) |
| --- | --- | --- | --- | --- | --- | --- | --- |
| CCCC(=O)OC1C(=O)N(CCN(C)C)c2ccc(Cl)cc2SC1c1ccc(OC)cc1 (single isomer, unassigned; (+)) | 41 min | 0.8 |  |  |  | -30 delta mmHg | -28 delta mmHg |
| C=CCN(C)CCN1C(=O)C(O)C(c2ccc(OC)cc2)Sc2cc(Cl)ccc21 (single isomer, unassigned; (+)) | 34 min | 0.23 |  |  |  |  |  |
| COc1ccc(C2Sc3ccc(Cl)cc3N(CCN(C)C)C(=O)C2OC(C)=O)cc1.Cl (stereo in doubt; (-)-2ll) | 12 min | 0.03 | <0.5 mL/min |  |  |  |  |
| COc1ccc(C2Sc3c(F)cccc3N(CCN(C)C)C(=O)C2O)cc1.Cl (centres undefined) | 33 min | 0.14 | >0.5 mL/min |  |  |  |  |
| CCN(C)CCN1C(=O)C(OC(C)=O)C(c2ccc(OC)cc2)Sc2cc(Cl)ccc21 (stereo in doubt; 2o) | 60 min | 0.74 |  |  |  |  |  |
| COc1ccc(C2Sc3c(Cl)cccc3N(CCN(C)C)C(=O)C2OC(C)=O)cc1.Cl (single isomer, unassigned; (+)) | 74 min | 0.83 |  |  |  | -73.7 delta mmHg | -54.3 delta mmHg |
| COc1ccc(C2Sc3ccc(Cl)cc3N(CCN(C)C)C(=O)C2O)cc1 (single isomer, unassigned; (+)) | 24 min | 0.17 | <0.5 mL/min |  |  |  |  |
| CCCCC(=O)OC1C(=O)N(CCN(C)C)c2ccc(Cl)cc2SC1c1ccc(OC)cc1 (single isomer, unassigned; (+)) | 42 min | 0.67 |  |  |  | -46 delta mmHg | -39 delta mmHg |
| CCN(CC)CCN1C(=O)C(O)C(c2ccc(OC)cc2)Sc2cc(Cl)ccc21 (single isomer, unassigned; (+)) | 31 min | 0.32 | >0.5 mL/min |  |  |  |  |
| COc1ccc(C2Sc3c(Cl)cccc3N(CCN(C)C)C(=O)C2O)cc1 (single isomer, unassigned; (-)) | 21 min | 0.02 | <0.5 mL/min |  |  |  |  |
| COc1ccc(C2Sc3cc(Cl)c(Cl)cc3N(CCN(C)C)C(=O)C2O)cc1.Cl (centres undefined) | 36 min | 0.29 | >0.5 mL/min |  |  |  |  |
| C#CCN(C)CCN1C(=O)C(O)C(c2ccc(OC)cc2)Sc2cc(Cl)ccc21 (centres undefined) | 28 min | 0.06 |  |  |  |  |  |
| COc1ccc(C2Sc3cc(Cl)ccc3N(CCN(C)C)C(=O)C2OC(=O)c2ccc([N+](=O)[O-])cc2Cl)cc1 (single isomer, unassigned; (+)) | 118 min | 0.08 | >0.5 mL/min |  |  |  |  |
| CCOC(=O)OC1C(=O)N(CCN(C)C)c2ccc(F)cc2SC1c1ccc(OC)cc1 (centres undefined) | 33 min | 0.16 | >0.5 mL/min |  |  |  |  |
| CC(=O)OC1C(=O)N(CCN(C)C)c2ccc(Cl)cc2SC1c1ccc(C)cc1 (centres undefined) | 61 min | 0.37 |  |  |  |  |  |
| COc1ccc(C2Sc3cc(Cl)ccc3N(CCN(C)C)C(=O)C2OC(C)=O)cc1.Cl (stereo in doubt; 2w) | 31 min | 0.01 |  |  |  |  |  |
| COc1ccc(C2Sc3cc(F)ccc3N(CCN(C)C)C(=O)C2OC(=O)c2ccc(C)cc2)cc1 (centres undefined) | 62 min | 0.26 |  |  |  |  |  |
